The values that follow come from ChEMBL document CHEMBL1145965, “4-Substituted 4-hydroxycyclohexa-2,5-dien-1-ones with selective activities against colon and renal cancer cell lines” (J Med Chem, 2003).

Test [1] deals with HT-29. Kind of test: Inhibitory activity against HT-29 colon cancer cell line. In kind it is functional, cell-based. The conditions noted are these: Homo sapiens. In short, it runs like this: (§1)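 Cells grown in RPMI 1640 with 2 mM L-glutamine and 10% fetal calf serum, 37 °C, 5% CO2. Seeded at 5 × 10³ per well, 24 h adherence, then drug 0.1 nM–100 μM final (n = 8; DMSO stocks, dilutions in medium) for 72 h.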

The test system of test [2] is MDA-MB-468. Nature of the test: Inhibitory activity against MDA-468 mammary carcinoma cell line. In kind it is functional, cell-based. The conditions noted are these: Homo sapiens. An outline of the steps: as §1
Test [3] deals with A549. Kind of test: Inhibitory activity against A549 lung adenocarcinoma cell line. The conditions noted are these: Homo sapiens. In kind it is functional, cell-based. In short, it runs like this: as §1
Test [4] relates to HCT-116. Kind of test: In vitro lethal concentration against most sensitive colon HCT116 cell line. Format: functional. To be noted: Homo sapiens, read-out: LC50 (the source's name).
Test [5] deals with SW-620. Kind of test: In vitro lethal concentration against least sensitive colon SW-620 cell line. Format: functional. To be noted: Homo sapiens, read-out: LC50 (the source's name).
For test [6], the system named is Panel NCI-60 (60 carcinoma cell lines). Kind of test: In vitro mean growth lethal concentration against 60-cell panel. The conditions noted are these: Homo sapiens, read-out: Mean LC50. Format: functional.
Test [7] shares this test system. Kind of test: In vitro mean growth lethal concentration in renal subpanel against 60-cell panel. In kind it is functional. The conditions noted are these: Homo sapiens, read-out: Mean LC50.
In test [8] the test system is ACHN. Nature of the test: In vitro lethal concentration against most sensitive ACHN cell line. To be noted: Homo sapiens, read-out: LC50 (the source's name). In kind it is functional.
In test [9] the test system is Panel NCI-60 (60 carcinoma cell lines). Kind of test: In vitro mean growth inhibitory activity against 60-cell panel. In kind it is functional. The conditions noted are these: Homo sapiens.
Test [10] concerns HCT-116. Kind of test: Inhibitory activity against HCT116 colon cancer cell line. In kind it is functional, cell-based. The conditions noted are these: Homo sapiens. An outline of the steps:
as §1

Test [11] relates to MCF7. Nature of the test: Inhibitory activity against MCF-7 mammary carcinoma cell line. In kind it is functional, cell-based. To be noted: Homo sapiens. In short, it runs like this: as §1
Test [12] has as its system Panel NCI-60 (60 carcinoma cell lines). Nature of the test: In vitro mean growth lethal concentration in colon subpanel against 60-cell panel. Format: functional. To be noted: Homo sapiens, read-out: Mean LC50.

As to `O=C1C=CC(O)(c2nc3ccccc3o2)C=C1`, the IC50 worked out at 0.29 µM in test [1]; 0.35 µM in [2]; 2.33 µM in [3]; 0.18 µM in test [10]; 0.39 µM in test [11]. Besides, the CC50 is 0.87 µM in test [4]; > 100 µM in [5]; 7.08 µM in test [6]; 1.64 µM in [7]; 4.9 µM in [8]; 1.13 µM in test [12]. This compound also registered a GI50 in [9] of 0.46 µM.

Turning to `O=C1C=CC(O)(c2ccccc2)C=C1`, the results for the IC50 in test [1] and in test [10] were 3.63 µM and 2.22 µM, respectively. Besides, the CC50 stood at 6.31 µM in test [4]; 51.3 µM in [5]; 21.9 µM in test [6]; 16.7 µM in [7]; 5.5 µM in [8]; 10.6 µM in [12]. The compound further returned a GI50 in test [9] of 2.29 µM.

With `O=C1C=CC(O)(c2ccccn2)C=C1`, the IC50 was determined as 0.46 µM in test [1], 1.5 µM in [2], 0.55 µM in test [10] and 0.72 µM in test [11]. In addition, the CC50 was 5.24 µM in test [4]; > 100 µM in test [5]; 20.4 µM in test [6]; 11.3 µM in [7]; 8.91 µM in test [8]; 6.9 µM in [12]. This compound also displayed a GI50 in test [9] of 1.91 µM.

For the compound `COC1(c2nc3c(F)cccc3s2)C=CC(=NS(=O)(=O)c2ccc(C)cc2)C=C1` (stereo unspecified), the CC50 in test [4] came out at 57.5 µM; in test [5], 67.6 µM; in test [6], 27.5 µM; in [7] it was 14.4 µM; in test [8], 7.59 µM; in test [12], 26.9 µM. This compound also yielded a GI50 in test [9] of 2.57 µM.

Take `O=C1C=CC(O)(c2cc3ccccc3o2)C=C1`: the IC50 in test [1] was 0.42 µM; in test [3], 2.3 µM; in test [10] it was 0.16 µM. Moreover, the CC50 in test [4] was 0.6 µM; in [5] it was > 100 µM; in test [6], 7.24 µM; in test [7], 2.4 µM; in test [8], 1 µM; in test [12] it was 3.66 µM. The compound further had a GI50 in test [9] of 0.52 µM.

Take `O=C1C=CC(O)(c2cnc3ccccc3c2)C=C1`: the IC50 in test [1] came out at 0.97 µM; in [2] it was 1.7 µM; in test [10], 0.72 µM; in test [11], 0.77 µM. For the same compound, the CC50 in test [4] was 4.26 µM; in test [5], > 100 µM; in [6], 15.8 µM; in [7], 9.66 µM; in [8], 15.1 µM; in test [12] it was 15.8 µM. Moreover, the GI50 in [9] stood at 1.07 µM.

Turning to `O=C1C=CC(O)(c2cc3ccccc3s2)c2ccccc21` (stereo unspecified), the CC50 in test [4] was > 100 µM; in test [5] it was > 100 µM; in test [6] it was 70.8 µM; in test [7], > 100 µM; in test [8], > 100 µM; in test [12], > 100 µM. The GI50 in [9] was determined as 2.29 µM.

In the case of `O=C1C=CC(O)(c2nc3ccccc3s2)C(Cl)=C1` (stereo unspecified), the CC50 in test [4] is 0.68 µM; in test [5] it was > 100 µM; in test [6], 6.31 µM; in test [7], 1.8 µM; in test [8], 0.58 µM; in test [12], 2.31 µM. The GI50 in test [9] was found to be 0.46 µM.

Consider `O=C1C=CC(O)(c2cccc3ccccc23)C=C1`, for which the IC50 in test [1] worked out at 1.36 µM; in [2] it was 1.77 µM; in [10] it was 0.42 µM; in test [11] it was 0.78 µM. Moreover, the CC50 is 5.37 µM in test [4]; > 100 µM in [5]; 25.7 µM in [6]; 17 µM in test [7]; 13.2 µM in test [8]; 12.2 µM in [12]. Further, in [9], the GI50 was determined as 1.82 µM.

In the case of `O=C1C=CC(O)(c2cccs2)C=C1`, the IC50 turned out to be 1.25 µM in [1], 0.72 µM in test [2], 0.66 µM in test [10] and 0.57 µM in test [11]. Besides, the CC50 is 5.89 µM in test [4]; > 100 µM in test [5]; 30.9 µM in [6]; 14.4 µM in test [7]; 35.5 µM in test [8]; 32.5 µM in [12]. In test [9], growth was halved (GI50) at 1.78 µM.

As for `Oc1ccc(-c2nc3ccccc3s2)cc1`, the IC50 in test [2] was determined as 0.4 µM; in test [11], 69.4 µM. In addition, the CC50 in test [4], in test [5], in test [6], in test [7], in [8] and in test [12] was > 100 µM each time. Besides, the GI50 in test [9] was 33.9 µM.

Consider `CC1=CC(O)(c2nc3ccccc3s2)C=C(C)C1=O`, for which the CC50 in [4], in test [5], in test [6], in test [7], in test [8] and in [12] was > 100 µM each time. In test [9], this compound showed a GI50 of 38.2 µM.

`COC1(c2nc3ccc(C)cc3s2)C=CC(=NS(=O)(=O)c2ccc(C)cc2)C=C1` (stereo unspecified): the CC50 in [4] is 1.78 µM; in test [5], 95.5 µM; in [6] it was 19.5 µM; in [7], 10.6 µM; in [8] it was 6.92 µM; in test [12], 9.92 µM. This compound also showed a GI50 in test [9] of 1.2 µM.

As for `COc1ccc2nc(C3(OC)C=CC(=NS(=O)(=O)c4ccc(C)cc4)C=C3)sc2c1` (stereo unspecified), the CC50 in test [4] was 5.01 µM; in test [5] it was 77.6 µM; in [6], 18.6 µM; in [7], 11.2 µM; in test [8], 8.32 µM; in [12], 13.2 µM. In [9], this compound returned a GI50 of 1.91 µM.

As for `O=C1CCC(O)(c2nc3ccccc3s2)CC1`, the CC50 in test [4], in test [5], in test [6], in test [7], in [8] and in [12] was > 100 µM each time. The GI50 in test [9] was > 100 µM.

In the case of `O=C1/C(=C\c2ccccc2)CC(O)(c2nc3ccccc3s2)C/C1=C/c1ccccc1` (stereo unspecified), the CC50 in [4] was 5.37 µM; in test [5] it was > 100 µM; in [6] it was 47.9 µM; in test [7] it was 37.2 µM; in test [8], 30.9 µM; in test [12], 17.4 µM. This compound showed a GI50 in test [9] of 2.69 µM.

On to `O=C1C=CC(O)(c2ccc3ccccc3c2)C=C1`, for which the IC50 was found to be 2.5 µM in test [1], 1.4 µM in test [2], 0.82 µM in test [10] and 1.3 µM in test [11]. Further, the CC50 in test [4] is 4.47 µM; in [5], > 100 µM; in [6], 11.7 µM; in test [7], 4.68 µM; in test [8] it was 7.76 µM; in test [12], 6.58 µM. In test [9], this compound came in with a GI50 of 0.81 µM.

Regarding `O=C1C=CC(O)(c2nccs2)C=C1`, the values for the 50% inhibitory concentration (IC50) in test [1] and in test [10] were 0.72 µM and 0.62 µM, respectively. In addition, the CC50 was 4.9 µM in test [4]; 26.3 µM in test [5]; 14.5 µM in test [6]; 9.17 µM in [7]; 7.94 µM in test [8]; 14.5 µM in test [12]. The same compound came in with a 50% growth inhibitory concentration (GI50) in test [9] of 1.35 µM.

On to `COC1(c2nc3ccc(F)cc3s2)C=CC(=NS(=O)(=O)c2ccc(C)cc2)C=C1` (stereo unspecified), for which the CC50 is 5.25 µM in test [4]; > 100 µM in test [5]; 30.2 µM in test [6]; 19.1 µM in test [7]; > 100 µM in [8]; 25.6 µM in test [12]. For the same compound, the GI50 in [9] amounted to 1.74 µM.

As for `O=C1C=CC(O)(c2cc3ccccc3s2)C=C1`, the IC50 was found to be 0.55 µM in test [1], 2.43 µM in [3] and 0.17 µM in test [10]. For the same compound, the CC50 is 0.6 µM in [4]; > 100 µM in [5]; 5.75 µM in [6]; 1.4 µM in test [7]; 0.33 µM in [8]; 1.69 µM in [12]. The GI50 in test [9] amounted to 0.25 µM.

As for `COC1(c2nc3ccccc3s2)C=CC(=NS(=O)(=O)c2ccc(C)cc2)C=C1` (stereo unspecified), the CC50 was 44.7 µM in test [4]; > 100 µM in test [5]; 83.2 µM in test [6]; > 100 µM in test [7]; > 100 µM in test [8]; > 100 µM in test [12]. In [9], this compound displayed a GI50 of 15.5 µM.

Consider `O=C1C=CC(O)(c2cc3ccccc3o2)c2ccccc21` (stereo unspecified), for which the CC50 in test [4] worked out at 4.9 µM; in test [5], 3.55 µM; in test [6], 7.76 µM; in test [7], 6.48 µM; in test [8] it was 5.75 µM; in [12], 7.76 µM. Further, the GI50 in test [9] came to 0.74 µM.
